Test results reported in ChEMBL document CHEMBL1275592, “AmpN-AmpG operon is essential for expression of L1 and L2 beta-lactamases in Stenotrophomonas maltophilia” (2010).
In brackets after ≈: the same amount, converted by molar mass.

Key:
Assay type in all cases: functional
[1] = test system: Stenotrophomonas maltophilia; test: Antimicrobial activity against Stenotrophomonas maltophilia KJN1 harboring ampN with xylE-Gmomega cassette insertion by agar dilution method
How it was run: (§1)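 MICs were determined in triplicate by standard 2-fold serial agar dilution, following CLSI guidelines.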

[2] = test system: Stenotrophomonas maltophilia; test: Antimicrobial activity against Stenotrophomonas maltophilia KJN2 harboring pRK415 plasmid and ampN with xylE-Gmomega cassette insertion by agar dilution method; how it was run: as §1
[3] = test system: Stenotrophomonas maltophilia; test: Antimicrobial activity against Stenotrophomonas maltophilia KJ by agar dilution method; how it was run: as §1
[4] = test system: Stenotrophomonas maltophilia; test: Antimicrobial activity against Stenotrophomonas maltophilia KJN2 harboring pRK-NG plasmid and ampN with xylE-Gmomega cassette insertion by agar dilution method; how it was run: as §1
[5] = test system: Stenotrophomonas maltophilia; test: Antimicrobial activity against Stenotrophomonas maltophilia KJN2 harboring pRK-G plasmid and ampN with xylE-Gmomega cassette insertion by agar dilution method; how it was run: as §1
[6] = test system: Stenotrophomonas maltophilia; test: Antimicrobial activity against Stenotrophomonas maltophilia KJ harboring pRK415 plasmid by agar dilution method; how it was run: as §1
[7] = test system: Stenotrophomonas maltophilia; test: Antimicrobial activity against ampN deficient Stenotrophomonas maltophilia KJ harboring ampG with xylE-Gmomega cassette insertion by agar dilution method; how it was run: as §1
[8] = test system: Stenotrophomonas maltophilia; test: Antimicrobial activity against ampN deficient Stenotrophomonas maltophilia KJ by agar dilution method; how it was run: as §1
[9] = test system: Stenotrophomonas maltophilia; test: Antimicrobial activity against Stenotrophomonas maltophilia KJG harboring ampG with xylE-Gmomega cassette insertion by agar dilution method; how it was run: as §1
[10] = test system: Stenotrophomonas maltophilia; test: Antimicrobial activity against Stenotrophomonas maltophilia KJN2 harboring pRK-EcG plasmid and ampN with xylE-Gmomega cassette insertion by agar dilution method; how it was run: as §1
[11] = test system: Stenotrophomonas maltophilia; test: Antimicrobial activity against Stenotrophomonas maltophilia KJN2 harboring ampN with xylE-Gmomega cassette insertion by agar dilution method; how it was run: as §1
[12] = test system: Stenotrophomonas maltophilia; test: Antimicrobial activity against Stenotrophomonas maltophilia KJ harboring pRK-NG plasmid by agar dilution method; how it was run: as §1
[13] = test system: Stenotrophomonas maltophilia; test: Antimicrobial activity against Stenotrophomonas maltophilia KJN1 harboring ampN with xylE-Gmomega cassette insertion by Etest
How it was run: (§2)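 Imipenem and meropenem MICs were read from Etest strips, following the manufacturer's instructions.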

[14] = test system: Stenotrophomonas maltophilia; test: Antimicrobial activity against Stenotrophomonas maltophilia KJ by Etest; how it was run: as §2
[15] = test system: Stenotrophomonas maltophilia; test: Antimicrobial activity against ampN deficient Stenotrophomonas maltophilia KJ by Etest; how it was run: as §2
[16] = test system: Stenotrophomonas maltophilia; test: Antimicrobial activity against Stenotrophomonas maltophilia KJN2 harboring pRK-NG plasmid and ampN with xylE-Gmomega cassette insertion by Etest; how it was run: as §2
[17] = test system: Stenotrophomonas maltophilia; test: Antimicrobial activity against Stenotrophomonas maltophilia KJN2 harboring ampN with xylE-Gmomega cassette insertion by Etest; how it was run: as §2
[18] = test system: Stenotrophomonas maltophilia; test: Antimicrobial activity against Stenotrophomonas maltophilia KJN2 harboring pRK415 plasmid and ampN with xylE-Gmomega cassette insertion by Etest; how it was run: as §2
[19] = test system: Stenotrophomonas maltophilia; test: Antimicrobial activity against Stenotrophomonas maltophilia KJN2 harboring pRK-G plasmid and ampN with xylE-Gmomega cassette insertion by Etest; how it was run: as §2
[20] = test system: Stenotrophomonas maltophilia; test: Antimicrobial activity against Stenotrophomonas maltophilia KJN2 harboring pRK-EcG plasmid and ampN with xylE-Gmomega cassette insertion by Etest; how it was run: as §2
[21] = test system: Stenotrophomonas maltophilia; test: Antimicrobial activity against ampN deficient Stenotrophomonas maltophilia KJ harboring ampG with xylE-Gmomega cassette insertion by Etest; how it was run: as §2
[22] = test system: Stenotrophomonas maltophilia; test: Antimicrobial activity against Stenotrophomonas maltophilia KJG harboring ampG with xylE-Gmomega cassette insertion by Etest; how it was run: as §2

CO[C@@]1(NC(=O)Cc2cccs2)C(=O)N2C(C(=O)O)=C(COC(N)=O)CS[C@@H]21 [CEFOXITIN] gave an MIC [1] of 32 µg/mL (≈ 74.9 µM), an MIC [2] of 32 µg/mL (≈ 74.9 µM) and an MIC [3] of 1020 µg/mL (≈ 2400 µM). For the same molecule, the MIC [4] was 1020 µg/mL (≈ 2400 µM), the MIC [5] was 64 µg/mL (≈ 150 µM) and the MIC [6] was 1020 µg/mL (≈ 2400 µM). It also gave an MIC [7] of 32 µg/mL (≈ 74.9 µM), an MIC [8] of 32 µg/mL (≈ 74.9 µM) and an MIC [9] of 32 µg/mL (≈ 74.9 µM). It also gave an MIC [10] of 1020 µg/mL (≈ 2400 µM), an MIC [11] of 32 µg/mL (≈ 74.9 µM) and an MIC [12] of 1020 µg/mL (≈ 2400 µM).
C[C@@H](O)[C@H]1C(=O)N2C(C(=O)O)=C(S[C@@H]3CN[C@H](C(=O)N(C)C)C3)[C@H](C)[C@H]12 [MEROPENEM] was tested, and the MIC [13] was 0.5 µg/mL (≈ 1.3 µM), the MIC [14] was over 32 µg/mL and the MIC [15] was 0.38 µg/mL (≈ 0.991 µM). For the same molecule, the MIC [16] was over 32 µg/mL, the MIC [17] was 0.38 µg/mL (≈ 0.991 µM) and the MIC [18] was 0.5 µg/mL (≈ 1.3 µM). It also gave an MIC [19] of 0.75 µg/mL (≈ 1.96 µM), an MIC [20] of over 32 µg/mL and an MIC [21] of 0.38 µg/mL (≈ 0.991 µM). The MIC [22] was 0.38 µg/mL (≈ 0.991 µM).
